# Measured values reported in paper PMC3063522 (Journal of agricultural and food chemistry, 2011).
# Entries after “also recorded” stand apart in the source; their conditions may differ.
# Key:
# Cytotoxicity [1] = format: cell-based; conditions: pig, LLC-PK11 kidney epithelial cells
# In short: (§1)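 Anti-proliferative assay run alongside four human tumour lines (SK-MEL, KB, BT-549, SK-OV-3) and two noncancerous kidney lines (Vero, LLC-PK11). Doxorubicin served as the positive control.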
# Botrytis cinerea = assay: Antifungal broth dilution microbioassay, Botrytis cinerea; format: cell-based
# In short: (§2)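 Broth microdilution adapted from the NCCLS M27-A yeast method for conidia-forming filamentous plant-pathogenic fungi. The commercial fungicide captan served as the internal standard in every assay. Means were compared by SAS analysis of variance with Fisher's protected LSD. For P. viticola and P. obscurans, activity was read at 120 and 144 h of incubation.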
# Cytotoxicity [2] = format: cell-based; conditions: human, BT-549 breast ductal carcinoma cells
# In short: as §1
# [3] = Cytotoxicity towards HL-60 cells in the antioxidant assay; format: cell-based; conditions: human, HL-60 promyelocytic leukemia cells
# mosquito larvae = assay: Mosquito larvae toxicity bioassay; format: in vivo; conditions: Figure 4
# In short: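 Larval toxicity bioassay, run in triplicate. Controls were untreated, DMSO-acetone carrier, and permethrin as the positive control.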
# Cytotoxicity [4] = format: cell-based; conditions: human, SK-OV-3 ovary carcinoma cells
# In short: as §1
# [5] = Cytotoxicity to RAW 264.7 cells in the iNOS assay; format: cell-based, mouse; conditions: mouse, RAW 264.7 macrophages
# Cytotoxicity [6] = format: cell-based; conditions: human, KB oral epidermal carcinoma cells
# In short: as §1
# Cytotoxicity [7] = format: cell-based; conditions: African green monkey, Vero kidney fibroblasts
# In short: as §1
# Phomopsis viticola = assay: Antifungal broth dilution microbioassay, Phomopsis viticola; format: cell-based
# In short: as §2
# Cytotoxicity [8] = format: cell-based; conditions: human, SK-MEL malignant melanoma cells
# In short: as §1
# Phomopsis obscurans = assay: Antifungal broth dilution microbioassay, Phomopsis obscurans; format: cell-based
# In short: as §2
# [9] = test system: adult A. aegypti female mosquitoes; assay: Adult mosquito topical toxicity assay; format: in vivo; conditions: for Adult mosquito mortality rate ± SD: topical, 3.12 μg per insect, acetone/DMSO control gave 5.8±1.8%
# [10] = at the highest concentrations, Figure 2D
# [11] = 120 and 144 h (from 120 to 144 h)
Structure (SMILES),IC50 (Cytotoxicity [1]),Growth inhibition of B. cinerea (Botrytis cinerea; 48 h),Growth inhibition of B. cinerea (Botrytis cinerea; 72 h),IC50 (Cytotoxicity [2]),IC50 [3],Toxicity to mosquito larvae (mosquito larvae),IC50 (Cytotoxicity [4]),IC50 [5],IC50 (Cytotoxicity [6]),IC50 (Cytotoxicity [7]),Antifungal activity against P. viticola (Phomopsis viticola; [10]),IC50 (Cytotoxicity [8]),Antifungal activity against P. obscurans (Phomopsis obscurans; [11]),Adult mosquito mortality rate ± SD [9],"Adult mosquito mortality ([9]; 6.25 μg/mosquito, positive standard)",Antifungal activity against P. obscurans (Phomopsis obscurans; 144 h of incubation),Antifungal activity against P. viticola (Phomopsis viticola; 144 h of incubation),Antifungal activity against P. obscurans (Phomopsis obscurans; 120 h)
"Oc1cc(O)cc(/C=C/c2ccccc2)c1 [Compound 11, pinosylvin]",10.5 µg/mL,minimal activity,no activity,13 µg/mL,18 µg/mL,significantly lower toxicity,17 µg/mL,10.5 µg/mL,13.8 µg/mL,13 µg/mL,essentially inactive,12.5 µg/mL,,,,,,
"CC(C)/C=C/c1c(O)cc(/C=C/c2ccc(O)c(O)c2)cc1O [Compound 1, arachidin-1]",2.8 µg/mL,,,4.8 µg/mL,5.2 µg/mL,,14.5 µg/mL,8.3 µg/mL,4.8 µg/mL,12 µg/mL,,15 µg/mL,did not exhibit any activity,marginally active,,,,
"CC(C)(O)C(O)Cc1c(O)cc(/C=C/c2ccccc2)cc1O (stereo not shown) [Compound 9, arahypin-4]",> 25 µg/mL,,,> 25 µg/mL,> 31.3 µg/mL,,> 25 µg/mL,> 25 µg/mL,> 25 µg/mL,> 25 µg/mL,,> 25 µg/mL,,10±0.0%,,,,
Oc1cccc(/C=C/c2ccccc2)c1 [Compound 14],> 25 µg/mL,,,> 25 µg/mL,19 µg/mL,highest activity; also recorded: very low compared to the positive control permethrin,> 25 µg/mL,22 µg/mL,> 25 µg/mL,> 25 µg/mL,,> 25 µg/mL,,,,,,
"CC1(C)C(C=C(Cl)Cl)C1C(=O)OCc1cccc(Oc2ccccc2)c1 (stereo not shown) [permethrin, reference compound]",,,,,,,,,,,,,,,100%,,,
"COc1cccc2c1C(=O)c1c(O)c3c(c(O)c1C2=O)C[C@@](O)(C(=O)CO)C[C@@H]3O[C@H]1C[C@H](N)[C@H](O)[C@H](C)O1 [Doxorubicin, reference compound]",0.9 µg/mL,,,1.35 µg/mL,0.24 µg/mL,,1.3 µg/mL,,1.45 µg/mL,> 5 µg/mL,,0.8 µg/mL,,,,,,
"CC(C)=CCc1c(O)cc(/C=C/c2ccccc2)cc1O [Compound 5, chiricanine A]",19.5 µg/mL,,,> 25 µg/mL,19 µg/mL,significantly lower toxicity,> 25 µg/mL,13 µg/mL,> 25 µg/mL,> 25 µg/mL,,20 µg/mL,highest levels of inhibition,6.7±5.8%,,more fungicidal; also recorded: very high,more fungicidal,
Oc1ccc(/C=C/c2ccccc2)cc1O [Compound 12],> 25 µg/mL,minimal activity,no activity,> 25 µg/mL,> 25 µg/mL,,> 25 µg/mL,> 25 µg/mL,> 25 µg/mL,> 25 µg/mL,essentially inactive,> 25 µg/mL,,,,,,
"CC(C)/C=C/c1c(O)cc(/C=C/C2=CC(=O)OC2CC(=O)O)cc1O (stereo not shown) [Compound 4, SB-1]",> 25 µg/mL,,,> 25 µg/mL,> 25 µg/mL,,> 25 µg/mL,> 25 µg/mL,> 25 µg/mL,> 25 µg/mL,,> 25 µg/mL,did not exhibit any activity,,,,,
COc1cccc(CCc2ccc(O)cc2)c1 [Compound 17],> 25 µg/mL,,,> 25 µg/mL,9 µg/mL,,> 25 µg/mL,> 25 µg/mL,> 25 µg/mL,> 25 µg/mL,,> 25 µg/mL,,,,,,
"Oc1ccc(/C=C/c2cccc(O)c2)cc1 [Compound 15, trans-3,4′-dihydroxystilbene]",12 µg/mL,,,> 25 µg/mL,4 µg/mL,,> 25 µg/mL,> 25 µg/mL,> 25 µg/mL,19.5 µg/mL,,> 25 µg/mL,,,,,,
"CC(C)/C=C/c1c(O)cc(/C=C/c2ccccc2)cc1O [Compound 6, arahypin-1]",> 25 µg/mL,,,> 25 µg/mL,> 31.3 µg/mL,,> 25 µg/mL,> 25 µg/mL,> 25 µg/mL,> 25 µg/mL,,> 25 µg/mL,highest levels of inhibition,,,more fungicidal,more fungicidal,
Oc1cccc(CCc2ccccc2)c1 [Compound 16],> 25 µg/mL,,,> 25 µg/mL,17 µg/mL,highest activity; also recorded: very low compared to the positive control permethrin,> 25 µg/mL,> 25 µg/mL,> 25 µg/mL,> 25 µg/mL,appreciable activity,> 25 µg/mL,,,,,statistically higher activity compared to 14,
COc1cccc(/C=C/c2ccc(O)cc2)c1 [Compound 13],> 25 µg/mL,,,> 25 µg/mL,4 µg/mL,highest activity; also recorded: very low compared to the positive control permethrin,> 25 µg/mL,19.5 µg/mL,> 25 µg/mL,> 25 µg/mL,appreciable activity,> 25 µg/mL,,,,,,
"CC(C)=CCC/C(C)=C/Cc1c(O)cc(/C=C/c2ccc(O)cc2O)cc1O [Compound 22, chlorophorin]",14.5 µg/mL,very high growth inhibition values,very high growth inhibition values,20 µg/mL,25 µg/mL,,> 25 µg/mL,9 µg/mL,> 25 µg/mL,15.5 µg/mL,appreciable activity,> 25 µg/mL,,,,,,
"CC(C)(O)C(O)Cc1c(O)cc(/C=C/c2ccc(O)cc2)cc1O (stereo not shown) [Compound 8, arahypin-3]",> 25 µg/mL,,,> 25 µg/mL,> 25 µg/mL,,> 25 µg/mL,> 25 µg/mL,> 25 µg/mL,> 25 µg/mL,,> 25 µg/mL,,marginally active,,,,
"CC1(C)C=Cc2c(O)cc(/C=C/c3ccc(O)cc3)cc2O1 [Compound 10, arahypin-5]",19.5 µg/mL,,,> 25 µg/mL,4.5 µg/mL,,> 25 µg/mL,16 µg/mL,> 25 µg/mL,> 25 µg/mL,,17.5 µg/mL,,5.8±1.8%,,more fungicidal,more fungicidal,
COc1cc(/C=C/c2ccccc2)cc(OC)c1 [Compound 18],> 25 µg/mL,,,> 25 µg/mL,> 25 µg/mL,highest activity; also recorded: very low compared to the positive control permethrin,> 25 µg/mL,> 25 µg/mL,> 25 µg/mL,> 25 µg/mL,,> 25 µg/mL,,,,,,
"CC(C)(O)C(O)Cc1cc(/C=C/c2cc(O)cc(O)c2)ccc1O (stereo not shown) [Compound 7, arahypin-2]",> 25 µg/mL,,,> 25 µg/mL,> 25 µg/mL,,> 25 µg/mL,> 25 µg/mL,> 25 µg/mL,> 25 µg/mL,,> 25 µg/mL,highest levels of inhibition,marginally active,,extremely low,,very high
"COc1ccc(/C=C/c2cc(O)cc(O[C@@H]3O[C@H](CO)[C@@H](O)[C@H](O)[C@H]3O)c2)cc1O [Compound 23, rhapontin, reference compound]",> 25 µg/mL,,very high growth inhibition values,> 25 µg/mL,20 µg/mL,significantly lower toxicity,> 25 µg/mL,> 25 µg/mL,> 25 µg/mL,> 25 µg/mL,,> 25 µg/mL,,,,,,
COc1cc(O)cc(/C=C/c2ccccc2)c1 [Compound 19],> 25 µg/mL,,,> 25 µg/mL,18 µg/mL,highest activity; also recorded: somewhat greater activity,> 25 µg/mL,12 µg/mL,> 25 µg/mL,> 25 µg/mL,appreciable activity,> 25 µg/mL,,,,,,
"C=C1C(=O)O[C@H]2[C@H]1CC/C(C)=C/CC[C@@]1(C)O[C@@H]21 [Parthenolide, reference compound]",,,,,,,,13.5 µg/mL,,,,,,,,,,
